Experimental data gathered from unrelated publications.
Compare with care: the assays were run in different laboratories.
Target: Bone morphogenetic protein receptor type-1A (BMPR1A, Homo sapiens, UniProt P36894)

Cc1ccc(C(=O)Nc2ccc(CN3CCN(C)CC3)c(C(F)(F)F)c2)cc1C#Cc1cnc2cccnn12 — remaining activity (enzyme activity; 23.5 nM): 97%
Cc1noc([C@H]2C[C@@H](c3ccc(C(F)(F)F)cc3)CN(C(=O)N3CCS(=O)(=O)C3)C2)n1 — remaining binding (binding; competition with immobilised ligand; 1 µM): 100%
CCOc1cc(-c2nncn2C)ccc1Nc1ncc2cc(C)nc(NCC(C)(C)C)c2n1 — inhibition (cell-free assay; TR-FRET; 1 µM): ≤ 15%
CC(C)(C)c1nc2c(s1)c1nc(N)ncc1c1ccc(NS(=O)(=O)c3c(F)cccc3F)c(F)c12 — remaining activity (enzyme activity; inhibitor; radiometric; 1 µM): 96%
Nc1ncnc2occ(-c3ccc(NC(=O)Nc4cc(C(F)(F)F)ccc4F)cc3)c12 — remaining signal (cell-free assay; 20 µM): 100%
O=C(Nc1cnn(-c2csc(C(=O)NC3COC3)c2)c1)Nc1ccccc1Cl — remaining activity (enzyme activity; inhibitor; 5 µM): 105%
CC(C)(C)c1nc(-c2cccc(NS(=O)(=O)c3c(F)cccc3F)c2F)c(-c2ccnc(N)n2)s1 — remaining activity (enzyme activity; inhibitor; radiometric; 1 µM): 48%
Nc1cnc(N2CCc3cc(S(=O)(=O)Nc4c(F)cc(Cl)cc4F)cc(N4CCCC4=O)c32)nc1 — remaining binding (cell-free assay; competition with immobilised ligand; 1 µM): 91%
Cc1sc(C(=O)NC2COC2)cc1-n1cc(NC(=O)Nc2c(F)cccc2Cl)cn1 — remaining activity (enzyme activity; inhibitor; 10 µM): 92.5%
